In ChEMBL document CHEMBL4513216, “Probing the Open Global Health Chemical Diversity Library for Multistage-Active Starting Points for Next-Generation Antimalarials” (ACS Infect Dis, 2020):

Assay: Toxicity liver stage against HepG2, at 10uM
Type: cell-based
Set-up: test concentration 10 uM, cell line HepG2-A16-CD81EGFP
Details: human, HepG2-A16-CD81EGFP cells; read-out: INHIBITION
Summary of the method: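 Uninfected HepG2-A16-CD81EGFP cells, 3 × 10^3 per well, 1536-well, plated on prespotted compound at 10 μM final, parasite-free screening media added to match infected plates; puromycin 10 μM positive, DMSO 0.5% negative; run in parallel with 48 h PbLuc assay at 37 °C, 5% CO2; viability by CellTiter-Glo luminescence, normalized to controls.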

| SMILES | cytotoxicity at 10 µM |
| --- | --- |
| CC[S+](CC)[c-]1c(=O)[nH]c(=O)n(CCc2ccc(F)cc2)c1=O | 4.12% |
| Cc1cc(C(=O)N2CC[C@H](OCC3CC3)[C@@H]2Cc2cccnc2)no1 | -6.44% |
| CS(=O)(=O)NC[C@]12COC[C@H]1CN(C(=O)Cc1ccccc1F)C2 | -2.57% |
| O=C(NCCO)C1(Cc2ccccc2-c2ccncc2)CCOCC1 | 2.27% |
| CCc1nnc(Nc2cccc(C3CCN(C(=O)CNC)CC3)n2)s1 | -31.2% |
| Cc1nc(Nc2cnccn2)cc(C2CCN(c3ncccn3)C2)n1 (configuration not stated) | -19.5% |
| CNc1cc(C2CCCN2Cc2ccc(OCC(=O)O)cc2)ccn1 (configuration not stated) | -21.9% |
| CC(=O)N1CCN(CC(N)=O)CC(COc2ccccc2)C1 (configuration not stated) | -28.7% |
| COCC(=O)N1CCN(Cc2cc(-c3ccncc3)nn2C)CC1 | -4.17% |
| COc1ccccc1N1CCN(C(=O)c2ccoc2)CC1 | 11.5% |
| Cc1cc(F)ccc1N1CCCC(NS(=O)(=O)CCCF)C1=O (configuration not stated) | -3.14% |
| CN(CC(=O)NCc1cc2ccccc2o1)S(C)(=O)=O | 4.59% |
| NC(=O)C1CCN(CCCc2ccc(C(F)(F)F)cc2)CC1 | -0.85% |
| CCN(CC)c1ccc(CNC(=O)c2ccccn2)cn1 | 10.8% |
| O=C(c1cnc(NCC2CCCO2)c(Cl)c1)N1CCOCC1 (configuration not stated) | 0.0875% |
| c1nc(N2CCCC(Cn3cncn3)C2)c2ccsc2n1 (configuration not stated) | 5.68% |
| Cc1ccc(OCCNc2cccc(C(=O)N3CCOCC3)c2)cc1 | 4.14% |
| CN(CC(N)=O)S(=O)(=O)c1ccc(F)cc1F | 4.26% |
| CCOC(C)c1nc(Cn2cc(C(=O)NC)ccc2=O)cs1 (configuration not stated) | -0.315% |
| CN(Cc1nnc(C2CC2)o1)C(c1ccc(F)cc1)c1cccnc1 (configuration not stated) | -4.06% |
| Cc1ccccc1C(C)(C)CNC(=O)CCSc1nnnn1C | 6.51% |
| Cc1nc(O)ccc1C(=O)NCc1ncoc1C | 5.68% |
| Cc1[nH]ccc1C(=O)NCc1ncoc1C | -2.45% |
| CS(=O)(=O)N1CCN(c2cc(N3CCCC3CO)ncn2)CC1 (configuration not stated) | 3.51% |

| SMILES | cytotoxicity at 10 µM |
| --- | --- |
| CC(C)(C)c1cnc(CNc2cccc(Cn3cnnc3)c2)o1 | 2.72% |
| CC(C)(C)C(O)CN1CCN(CC(=O)NC(C2CC2)C2CC2)CC1 (configuration not stated) | 3.51% |
| CN(C(=O)c1cccnc1OCC(F)F)c1ccc2c(c1)CCO2 | 3.47% |
| CCOCCCNC(=O)c1ccccc1S(C)(=O)=O | -1.58% |
| COc1ccc(C2(C(=O)N3C[C@@H](C(=O)O)[C@H](C(C)C)C3)CC2)cc1 | -8.36% |
| CC(C)Cc1cc(C(=O)NC(C)(C)c2nnc(N)s2)n(C)n1 | 0.91% |
| N#Cc1cccnc1N1CCCC(CO)(Cc2ccccc2F)C1 (configuration not stated) | 4.01% |
| CCSCCn1cc(-c2nccs2)nn1 | 0.935% |
| CCN(Cc1ccncc1)C(=O)c1cn(CCCc2ccccc2)nn1 | 3% |
| CN(CCCOc1ccccc1)Cc1nc2c(cnn2C)c(=O)[nH]1 | -3.23% |
| Cc1ccc(C2CCCN2S(=O)(=O)N(C)CCc2ccccn2)o1 (configuration not stated) | -5.31% |
| Cc1ccccc1OCC(O)CN1CCC(c2ccn[nH]2)CC1 (configuration not stated) | 0.531% |
| Cc1cnn(CC2CCCCN2Cc2nnsc2Cl)c1 (configuration not stated) | -2.93% |
| Cc1ncc(CN2CCCC(c3cc(C(F)(F)F)[nH]n3)C2)s1 (configuration not stated) | -17.8% |
| CCN1CCC(CNC(=O)Nc2cc(C)on2)C1 (configuration not stated) | -7.33% |
| Cc1cnn(CCNCc2ccc(OCc3cccnc3)cc2)c1 | -12.1% |
| Cc1nn(C)c(N(C)C)c1CNCc1cccc(Cn2cncn2)c1 | -7.85% |
| Cc1cnn(CC(C)NCc2ccncc2)c1 (configuration not stated) | -2.81% |
| O=C1NCC(C(=O)Nc2ncc(Cc3ccccc3F)s2)N1 (configuration not stated) | -1.11% |
| CCc1n[nH]c(C2CN(Cc3nnc(C4CC4)n3C)CCO2)n1 (configuration not stated) | 5.25% |
| CC(c1ccc(F)cc1F)N1CCN(CCC(=O)O)CC1 (configuration not stated) | -3.6% |
| CNC1CCCN(Cc2noc(C3CC3)n2)C1 (configuration not stated) | 0.95% |
| Cc1cnc(C(=O)N2CCCC(c3c(C)c(=O)nc4n3CCC4)C2)cn1 (configuration not stated) | -26.5% |
